Test results published in ChEMBL document CHEMBL4513216, “Probing the Open Global Health Chemical Diversity Library for Multistage-Active Starting Points for Next-Generation Antimalarials” (ACS Infect Dis, 2020).

Test: Toxicity liver stage against HepG2, at 10uM
Format: cell-based
Design: test concentration 10 uM, cell line HepG2-A16-CD81EGFP
Details: human, HepG2-A16-CD81EGFP cells; read-out: INHIBITION
Procedure, shortened: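 Uninfected HepG2-A16-CD81EGFP cells, 3 × 10^3 per well, 1536-well, plated on prespotted compound at 10 μM final, parasite-free screening media added to match infected plates; puromycin 10 μM positive, DMSO 0.5% negative; run in parallel with 48 h PbLuc assay at 37 °C, 5% CO2; viability by CellTiter-Glo luminescence, normalized to controls.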

| SMILES | cytotoxicity at 10 µM [%] |
| --- | --- |
| CCOCCCNC(=O)C(NC(=O)Cc1cccs1)c1ccccc1 (stereo unspecified) | 12.3 |
| Cc1ccc(C)c(CSc2nnc([C@@H](N)C(C)C)o2)c1 | 5.95 |
| COCCN1C[C@H]2CN(C(=O)c3ccno3)CCN2C1=O | 1.29 |
| COC(=O)c1ccc(-c2ccc(/C=C3\C(=O)NC(=N)N3C)o2)cc1 | -66.3 |
| COc1cnc(CSc2nnc(C)s2)cc1OCC(N)=O | 8.52 |
| CCS(=O)(=O)N1CCc2ccc(NC(=O)Nc3ccccc3C)cc21 | 13.1 |
| O=C1CC2(CCN(C(=O)c3ccccn3)CC2)Oc2c(Br)cc(Br)cc21 | 11.5 |
| CC(C)CN1CC(O)CN(S(=O)(=O)c2ccc(F)cc2)CC1=O (stereo unspecified) | 2.99 |
| COc1ccccc1C(=O)N1CC(=O)N(CC2CC2)CC(O)C1 (stereo unspecified) | 5.99 |
| COC(=O)c1ccc(C2CC(=O)Nc3c2cnn3C)cc1 (stereo unspecified) | -2.56 |
| O=C(Cn1cnc2ccsc2c1=O)NCCCc1nnc2ccccn12 | 1.43 |
| O=C(CCn1ccc(=O)[nH]c1=O)N1CCC(Oc2ccccn2)CC1 | -1.47 |
| Cn1cnc(S(=O)(=O)NCC2(O)CCOc3ccccc32)c1 (stereo unspecified) | 12 |
| CS(=O)(=O)N1CCCC12CCCN(C(=O)c1cc(F)cc(F)c1)C2 (stereo unspecified) | -140 |
| Cc1ncsc1CN1C[C@H]2OCC[C@H]2[C@H](C(=O)NCC2CC2)C1 | 5.6 |
| COCC1c2c(cnn2C)CCN1Cc1ccc(C)o1 (stereo unspecified) | -5.73 |
| CC(C)CC(=O)N1CCN(C(=O)NC(C)C)CC2(CC(=O)N(C)C2)C1 (stereo unspecified) | 3.25 |
| Cc1ccc(NC(=O)CC2Cn3ncnc3NC2=O)cc1C (stereo unspecified) | 10.5 |
| CCOCCCNC(=O)CN(c1cc(C)cc(C)c1)S(C)(=O)=O | 4.48 |
| O=C1CO[C@@H]2CN(S(=O)(=O)c3ccccc3)C[C@H]2N1CC1CC1 | -3.1 |
| CCC(C)NC(=O)c1ccn(COc2ccccc2Cl)n1 (stereo unspecified) | 5.75 |
| Cc1nccn1-c1nccnc1C1CCCN(C)C1 (stereo unspecified) | 2.2 |

| SMILES | cytotoxicity at 10 µM [%] |
| --- | --- |
| CC[C@@H](Cn1ncc2ccccc2c1=O)NC(=O)c1ccco1 | 8.44 |
| CN(C(=O)c1ccccc1F)[C@@H]1CC[C@@H](O)[C@@H]1O | -6.11 |
| CN(C)c1cc(C2CCCN(C(=O)c3ccc(=O)[nH]n3)C2)ccn1 (stereo unspecified) | -9.04 |
| O=c1c2ccccc2nc2n1C(CSc1ccc(Cl)cc1Cl)CN2 (stereo unspecified) | 6.01 |
| c1ccc(-c2nc(CCNCc3ccccn3)co2)cc1 | -1.89 |
| CCN(C)S(=O)(=O)c1c(F)cc(NC(C)=O)cc1F | -40.7 |
| O=S(=O)(NC1CCOC1)c1ccc(C(F)(F)F)nc1 (stereo unspecified) | 8.16 |
| O=C(CCCc1nc2ccccc2[nH]1)N1CCCC1c1ccncc1 (stereo unspecified) | 3.79 |
| CCc1noc(CNc2cccc(C(=O)N3CCSCC3)c2)n1 | -5.73 |
| Cc1cc(CN(C)C(=O)NC(C)Cc2ccco2)no1 (stereo unspecified) | 6.62 |
| Cc1cn2c(n1)CCC(NS(=O)(=O)c1ccc(C)s1)C2 (stereo unspecified) | 12.9 |
| CCC(C)(CC(=O)OC)NC(=O)c1ccc(C(C)=O)cc1 (stereo unspecified) | -4.89 |
| Clc1cccc(N2CCC(NCc3ncc[nH]3)C2)c1 (stereo unspecified) | 7.41 |
| Cc1n[nH]cc1CNC(=O)[C@H]1CCCCN1C(=O)OC(C)(C)C | -0.311 |
| CC(=O)N1CCCN(Cc2nnc(C(C)(C)C)o2)CC1 | -4.13 |
| CC(C)(C)c1cnc(CNCC2CCCN2c2cccnn2)o1 (stereo unspecified) | -2.2 |
| CCc1nccn1C1CCCN(C(=O)c2ccnc(C)n2)C1 (stereo unspecified) | -1.12 |
| Cc1sc2nc(C(F)(F)F)nc(N3CCC(NS(C)(=O)=O)CC3)c2c1C | -17 |
| CC(=O)N1CCN(c2nc(C(F)(F)F)nc3sc(C)c(C)c23)CC1 | -4.33 |
| Cn1cc(S(=O)(=O)N2CCCC2Cn2ccnc2)cn1 (stereo unspecified) | 6.58 |
| CC(C)c1noc(CS(=O)(=O)Cc2nc(C(C)C)no2)n1 | -7.85 |
| CCN(Cc1cccc(NC(=O)COC)c1)C(C)=O | -125 |

| SMILES | cytotoxicity at 10 µM [%] |
| --- | --- |
| O=C(NC1CCN(c2ccccc2Br)C1)c1c[nH]nn1 (stereo unspecified) | -17.9 |
| CC(C)N(Cc1ccccn1)C(=O)CCC(=O)c1ccccc1 | 3.33 |
| COc1ccc(C2CCCN2Cc2cnn(C)c2)cc1 (stereo unspecified) | 7.53 |
| Cc1cc(C)n(C2CN(CC(O)Cn3cccn3)C2)n1 (stereo unspecified) | -5.09 |
| NS(=O)(=O)c1cnn(-c2ccc(NC(=O)CC3CCCC3)cn2)c1 | 6.74 |
| CCN1CCc2c(cccc2NC(=O)CN(C)C2CCSC2)C1 (stereo unspecified) | -47 |
| CCN(CC1CCCO1)C(=O)NCCNC(=O)c1ccccc1F (stereo unspecified) | 5.63 |
| COc1cccc(C(=O)NC(C)CCN2CCOCC2)c1F (stereo unspecified) | -45.2 |
| COCCn1c2c(ccc1=O)CCN(C(=O)CC1CC1)CC2 | 2.24 |
| O=C(CC1CCCC1)N1C[C@@H]2CN(Cc3ccoc3)CCO[C@@H]2C1 | -79.3 |
| O=C(c1ccnnc1)N1C[C@H]2CN(Cc3cccc(F)c3)C(=O)[C@H]2C1 | -77.3 |
| Cc1noc(C)c1CN1CC[C@H]2C[C@H](c3ccncn3)O[C@@H]2C1 | -69.5 |
| Cc1nc([C@@H]2C[C@@H]3CCN(C(=O)Cc4cccc(F)c4)C[C@H]3O2)no1 | 4.17 |
| Cc1nc([C@@H]2C[C@@H]3CCN(C(=O)Cc4ccsc4)C[C@H]3O2)no1 | 1.85 |
| CSCCC(=O)N1CCCN(c2ccccc2C)CC1 | -9.31 |
| COCCN(Cc1sccc1C)C(=O)COc1ccccc1O | -145 |
| Cc1c(NC(=O)c2cnc[nH]2)cccc1C(=O)NC(C)(C)C | -6.46 |
| O=C(C1CCCO1)N1CCC(Cn2cc(C3CCCC3)nn2)CC1 (stereo unspecified) | 5.61 |
| CN(C)c1nc2c(c(N3CCCC3)n1)CCN(C(=O)c1ccc[nH]1)CC2 | 7.81 |
| CCc1noc(CN(C)C(=O)c2ccccc2-c2ncn[nH]2)n1 | 16.7 |
| Cc1ccnc(Cn2cc(-c3cccc(C(C)N(C)C)c3)nn2)c1 (stereo unspecified) | 1.74 |
| CCCOCC1CCN(C(=O)Cn2cccc(C(F)(F)F)c2=O)C1 (stereo unspecified) | -16.3 |

| SMILES | cytotoxicity at 10 µM [%] |
| --- | --- |
| Cc1nc2c(NC(CC(C)(C)C)c3cccnc3)ncnc2o1 (stereo unspecified) | 4.24 |
| Cc1ccc(OCC2CCCN(c3nc(CO)cs3)C2)cc1 (stereo unspecified) | 5.4 |
| Cc1nn(C)c(C)c1-c1cc(-c2cnn(C)c2C2CC2)c(C#N)c(N)n1 | 18 |
| Cc1cc(C(=O)N2CCn3nc(C(=O)NC4CC4)cc3C2)nc(C)n1 | 1.15 |
| O=S1(=O)C[C@@H]2[C@H](C1)N(Cc1ncc[nH]1)CCN2CCCc1ccccc1 | 0.662 |
| Nc1cc(N2CCCC(Cc3ccc(F)cc3F)(C(=O)O)C2)ncn1 (stereo unspecified) | 10.6 |
| Cc1ccc(C(=O)NC2CCN(C)CC2)cc1N(C)S(C)(=O)=O | -0.853 |
| Cc1ccc(-c2cc(C(=O)N(C)Cc3noc4c3CCCC4)[nH]n2)o1 | -11 |
| O=C(CCCN1CCCCC1)N[C@H](C(=O)O)c1cccc(F)c1F | -13.2 |
| CN(CC1CCCN1C)c1nccc(C2CCCC2)n1 (stereo unspecified) | -12.9 |
| CNc1ccc(CC2CCCN(C(=O)c3cnc(C)nc3)C2)nn1 (stereo unspecified) | -1.2 |
| Cc1cnn(CCNCc2cc(C#N)ccc2F)c1 | -10.1 |
| CNC(=O)CN1CCC(NC(=O)N(C)Cc2c(C)noc2C)CC1 | 2.1 |
| CCCN1CCCC1Cn1nc(C)cc1C (stereo unspecified) | -7.72 |
| CCN(CC1CCOC1)C(=O)c1cnc2onc(C)c2c1 (stereo unspecified) | -10.4 |
| Cc1csc(C2CCCCN2C(=O)CN(C)C2CC2)n1 (stereo unspecified) | -1.9 |
| CCn1ccnc1CN1CCCN(C(=O)Cc2ccc(C)nc2)CC1 | -1.92 |
| CC(C)c1nc(CN2CCN(CC3CCCO3)CC2)cs1 (stereo unspecified) | -1.52 |
| Cc1[nH]c2c(C)cccc2c1CC(=O)N(C)CCN(C)C | 1.14 |
| CC(=O)N1[C@H](Cn2cncn2)C[C@@H]2CN(Cc3ccccn3)CC[C@@H]21 | 0.732 |
| COC[C@H]1CNC(=O)[C@@H]2CCN(Cc3ccc(F)cc3)CC[C@H]12 | 14.2 |
| CN1CC[C@H]2[C@H](C[C@@H](CN3CCCC3)N2c2nccs2)C1 | 3.59 |

| SMILES | cytotoxicity at 10 µM [%] |
| --- | --- |
| CC(C)(C)C(=O)N1C[C@H](c2ccsc2)[C@H]2CN(C3CCCC3)CC[C@H]21 | 2.33 |
| CN(C)C(=O)[C@H]1CO[C@H]2CCN(c3ncc(F)cn3)C[C@H]2C1 | 7.75 |
| O=C(c1cscn1)N1CCC2(CN(Cc3ccoc3)C2)C1 | 7.2 |
| COCCC1COC2(CCN(C(=O)c3cccnc3)CC2)C1 (stereo unspecified) | -72.4 |
| Cc1nc(CN2CCC3(CC2)CC(c2cccnc2)C(=O)N3C)cs1 (stereo unspecified) | 9.95 |
| O=C(NCc1cncc2c1CCN(C1CCOCC1)C2)c1ccno1 | -2.67 |
| CS(=O)(=O)N1CCC2(CCCN(Cc3ccccn3)C2)CC1 | -121 |
| Cc1cccc(CN2CC[C@H]3O[C@H](C(=O)Nc4cnccn4)CC[C@H]32)n1 | -144 |
| CCc1cnc(N2CCC3(CC(=O)N(Cc4csc(C)n4)C3)C2)nc1 (stereo unspecified) | -2.71 |
| CCCS(=O)(=O)N1CCOC2(CCCN(Cc3ccccn3)C2)C1 (stereo unspecified) | -0.58 |
| O=C([C@@H]1CCO[C@@H]2CCN(CC3CCOCC3)C[C@H]21)N1CCCO1 | 7.37 |
| COc1cc(N2C[C@@H]3COC[C@]3(COCc3ccncc3)C2)ncn1 | -72.4 |
| Cc1cc(CN2C[C@@H]3COC[C@@H](C(=O)N4CCCCO4)[C@@H]3C2)no1 | -80.6 |
| O=C(c1cccnc1)N1CCC2(CC1)CC(Oc1ccccc1)CO2 (stereo unspecified) | 1.65 |
| Cc1nc(CN2CCC3(CC2)NC(=O)CC3c2ccccc2)cs1 (stereo unspecified) | 4.33 |
| c1cc(CN2CCOCC3(C2)CN(Cc2nccs2)CCO3)ccn1 (stereo unspecified) | 2.14 |
| CCn1cc2[nH]c(OC)c(CNC(=O)C3CCCN(C)C3)cc-2c1=O (stereo unspecified) | 11.3 |
| COCC1N(C(=O)c2ccco2)C2CCC1(O)CC2 (stereo unspecified) | 1.4 |
